ChEMBL document CHEMBL1133747, “A rational approach to the design and synthesis of a new bradykinin B(1) receptor antagonist” (J Med Chem, 2000)
Activity calls are given as the source filed them. The calls are words filed in the database; no cut-off is given here. Square brackets hold non-standard residues; d marks the D form. Peptide text beside a SMILES is read from it. ξ: configuration not given here. Oic(3aξ,7aξ) = O=C(O)[C@@H]1CC2CCCCC2N1; Tic = O=C(O)[C@@H]1Cc2ccccc2CN1; Aun = NCCCCCCCCCCC(=O)O

Key:
[1] = molecular target: T1, B1 bradykinin receptor (Homo sapiens) (UniProt P46663); test: Binding affinity towards human cloned B1 receptor was determined using [3H][des-Arg10-Leu9]-kallidin as radioligand; No significant affinity at 10E-5 M
T1 sequence (whole entry): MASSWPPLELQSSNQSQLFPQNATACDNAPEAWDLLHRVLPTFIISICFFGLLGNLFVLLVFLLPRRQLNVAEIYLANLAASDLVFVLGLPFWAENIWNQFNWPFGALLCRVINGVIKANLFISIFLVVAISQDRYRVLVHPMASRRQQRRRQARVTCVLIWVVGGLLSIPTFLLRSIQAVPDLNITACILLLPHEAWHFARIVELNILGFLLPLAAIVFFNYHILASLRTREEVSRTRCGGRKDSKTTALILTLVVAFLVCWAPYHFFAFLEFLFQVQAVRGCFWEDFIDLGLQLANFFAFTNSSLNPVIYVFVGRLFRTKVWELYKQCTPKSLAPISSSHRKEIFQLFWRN

[2] = molecular target: T2, B2 bradykinin receptor (Homo sapiens) (UniProt P30411); test: Binding affinity towards human cloned B2 receptor was determined using [3H]BK as radioligand; Inactive
T2 sequence (whole entry): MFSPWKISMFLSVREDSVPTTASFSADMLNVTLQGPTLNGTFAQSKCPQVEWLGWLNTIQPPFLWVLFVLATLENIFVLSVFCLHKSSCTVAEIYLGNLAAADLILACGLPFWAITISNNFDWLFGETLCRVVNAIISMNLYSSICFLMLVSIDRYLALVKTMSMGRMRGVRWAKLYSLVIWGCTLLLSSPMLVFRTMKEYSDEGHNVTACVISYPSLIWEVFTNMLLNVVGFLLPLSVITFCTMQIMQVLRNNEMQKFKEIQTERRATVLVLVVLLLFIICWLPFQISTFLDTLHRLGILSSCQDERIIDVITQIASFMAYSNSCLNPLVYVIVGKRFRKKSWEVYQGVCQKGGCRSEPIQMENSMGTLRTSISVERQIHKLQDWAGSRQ

[3] = molecular target: T1, B1 bradykinin receptor (Homo sapiens); test: Binding affinity towards human cloned B1 receptor was determined using [3H][des-Arg10-Leu9]-kallidin as radioligand; No significant affinity at 10 uM
Rattus norvegicus = species: Rattus norvegicus; test: Compound was tested for antagonist activity on rat ileum longitudinal smooth muscle; assay type: functional; conditions: read-out: pA2 (converted)
B2 bradykinin receptor = molecular target: T3, B2 bradykinin receptor (Homo sapiens, UniProt P30411); test: Binding affinity towards human cloned B2 receptor was determined using [3H]BK as radioligand
T3 sequence (P30411 whole entry): T2 sequence (whole entry)

Homo sapiens = species: Homo sapiens; test: Competitive inhibition of the contraction of the human umbilical vein induced by the potent B1 receptor agonist [des-Arg10]-kallidin; assay type: functional; conditions: read-out: pA2 (converted)
Summary of the method: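 Human umbilical vein rings (3-4 mm) incubated overnight at 37 °C in Krebs (B1 induction), then set in organ baths at 37 °C, 95% O2/5% CO2, stretched to 1 g. Antagonist or vehicle 15 min before [des-Arg10]-kallidin concentration-response curve (one per ring), expressed as % of 1 µM U46619 maximal contraction.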

B1 bradykinin receptor = molecular target: T4, B1 bradykinin receptor (Homo sapiens, UniProt P46663); test: Binding affinity towards human cloned B1 receptor was determined using [3H][des-Arg10-Leu9]-kallidin as radioligand
T4 sequence (P46663 whole entry): T1 sequence (whole entry)

Row | NA [2] | NS [3] | SMILES | other results
1 | inactive | – | NCCCC[C@H](N)C(=O)N[C@@H](CCCN=C(N)N)C(=O)N1CCC2(CC1)C(=O)N(CC(=O)N[C@@H](CO)C(=O)N[C@@H]1CSc3ccccc3N(CC(=O)O)C1=O)CN2c1ccccc1 | NS [1]: inactive
2 | inactive | inactive | C[C@H](N)C(=O)N[C@@H](CCCN=C(N)N)C(=O)N1CCC2(CC1)C(=O)N(CC(=O)N[C@@H](CO)C(=O)N[C@@H]1CSc3ccccc3N(CC(=O)O)C1=O)CN2CCc1ccccc1 | –
3 | inactive | – | NCCCC[C@H](N)C(=O)N[C@@H](CCCN=C(N)N)C(=O)N1CCC2(CC1)CN(CC(=O)N[C@@H]1CSc3ccccc3N(CC(=O)O)C1=O)C(=O)N2CCc1ccccc1 | –
4 | – | – | NC(N)=NCCC[C@H](NC(=O)[C@@H](N)CCCN=C(N)N)C(=O)NCCCCCCCCCCC(=O)N[C@@H](CO)C(=O)N1Cc2ccccc2C[C@H]1C(=O)N1C2CCCCC2C[C@H]1C(=O)O (stereo partly specified) (H-RR[Aun]S[Tic][Oic(3aξ,7aξ)]-OH) | Kb (Rattus norvegicus): 79.4 nM
5 | inactive | – | C[C@H](NC(=O)CN1CN(CCc2ccccc2)C2(CCN(C(=O)[C@H](CCCN=C(N)N)NC(=O)[C@@H](N)CCCCN)CC2)C1=O)C(=O)N[C@@H]1CSc2ccccc2N(CC(=O)O)C1=O | –
6 | inactive | inactive | NCc1ccc(C(=O)NC(CCCN=C(N)N)C(=O)N2CCC3(CC2)C(=O)N(CC(=O)NC(CO)C(=O)N[C@@H]2CSc4ccccc4N(CC(=O)O)C2=O)CN3CCc2ccccc2)cc1 (stereo partly specified) | –
7 | inactive | – | NCCCC[C@H](N)C(=O)N[C@@H](CCCN=C(N)N)C(=O)N1CCC2(CC1)C(=O)N(CC(=O)N[C@@H](CO)C(=O)N[C@@H]1CSc3ccccc3N(CC(=O)O)C1=O)CN2CCC1Cc2ccccc2C1 | NS [1]: inactive
8 | inactive | – | C[C@@H](O)[C@H](NC(=O)CN1CN(CCc2ccccc2)C2(CCN(C(=O)[C@H](CCCN=C(N)N)NC(=O)[C@@H](N)CCCCN)CC2)C1=O)C(=O)N[C@@H]1CSc2ccccc2N(CC(=O)O)C1=O | –
9 | inactive | inactive | N=C(N)NCCCC(NC(=O)C1CCNCC1)C(=O)N1CCC2(CC1)C(=O)N(CC(=O)NC(CO)C(=O)N[C@@H]1CSc3ccccc3N(CC(=O)O)C1=O)CN2CCc1ccccc1 (stereo partly specified) | –
10 | inactive | inactive | C[C@H](NC(=O)[C@@H](N)CCCCN)C(=O)N1CCC2(CC1)C(=O)N(CC(=O)N[C@@H](CO)C(=O)N[C@@H]1CSc3ccccc3N(CC(=O)O)C1=O)CN2CCc1ccccc1 | –
11 | – | – | NCCCC[C@H](N)C(=O)N[C@@H](CCCN=C(N)N)C(=O)N1CCC2(CC1)C(=O)N(CC(=O)N[C@@H](CO)C(=O)N[C@@H]1CSc3ccccc3N(CC(=O)O)C1=O)CN2CCc1ccccc1 | Ki (B2 bradykinin receptor): 11900 nM; Kb (Homo sapiens): 794 nM; Ki (B1 bradykinin receptor): 24.1 nM
12 | inactive | inactive | N=C(N)NCCCCC(=O)NC(CCCNC(=N)N)C(=O)N1CCC2(CC1)C(=O)N(CC(=O)NC(CO)C(=O)N[C@@H]1CSc3ccccc3N(CC(=O)O)C1=O)CN2CCc1ccccc1 (stereo partly specified) | –
